From ChEMBL document CHEMBL1145471, “Small molecule regulators of autophagy identified by an image-based high-throughput screen” (Proc Natl Acad Sci U S A, 2007)
Calls of active or inactive are those of the source. No cut-off for these calls is given here.

Columns and labels:
[1] = test system: H4; experiment: Increase in ratio of light chain 3 subunit 2 to light chain 3 subunit 1 in human H4 cells at 0.2 uM after 4 hrs by Western blot; format: functional, cell-based
Outline: (§1)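 H4 cells were treated with each compound for 4 h, then lysed. Lysates were immunoblotted with anti-LC3 antibody, with actin as loading control. LC3II and LC3I bands were compared as an LC3II/LC3I ratio.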

[2] = test system: H4; experiment: Reduction of poly(Q) level in human H4 cells expressing EGFP-Q79-HA after 24 hrs; format: functional, cell-based
Outline: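 H4 cells were transiently transfected with an EGFP-Q79-HA expression vector. The medium was replaced 6 h after transfection and compounds were added. Poly(Q) was detected with anti-HA antibody.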

[3] = molecular target: T1, Serine/threonine-protein kinase mTOR (Homo sapiens, UniProt P42345); experiment: Effect on mTOR phosphorylation in human H4 cells at 0.2 uM after 4 hrs; format: cell-based
Outline: (§2)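 H4 cells treated with compound for 4 h; lysates analysed by Western blot using anti-phospho/non-phospho mTOR antibody, with actin as loading control; rapamycin used for comparison. Cells grown in DMEM with 10% FBS, penicillin/streptomycin, 2 mM L-glutamine at 37°C, 5% CO2.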

[4] = test system: H4; experiment: Increase in light chain 3-GFP+ autophagosome vesicle number per cell in human H4 cells at 0.2 uM after 24 hrs by high throughput fluorescence microscopy relative to control; format: functional
Outline: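 H4 cells stably expressing LC3-GFP were grown in DMEM with 10% FBS and 2 mM L-glutamine at 37°C, 5% CO2. They were exposed to each compound for 24 h, with DMSO as negative and rapamycin as positive control. Cells were then fixed in 4% paraformaldehyde and stained with 3 μg/ml DAPI. High-throughput fluorescence imaging scored LC3-GFP spot number, size and intensity, expressed relative to DMSO. Mean ± SD of triplicates; experiments repeated three times.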

[5] = test system: H4; experiment: Increase in long-lived protein degradation in human H4 cells after 24 hrs relative to control; format: functional; set-up: concentration or dose not given beside the values
[6] = test system: H4; experiment: Increase in light chain 3-GFP+ autophagosome vesicle intensity per cell in human H4 cells at 0.2 uM after 24 hrs by high throughput fluorescence microscopy relative to control; format: functional
Outline: (§3)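 H4 cells stably expressing LC3-GFP, seeded in 96-well plates and exposed to compound for 24 h; screening concentrations were 3–12 μM, with rapamycin 0.22 μM and bafilomycin A1 0.40 μM. Cells fixed in 4% paraformaldehyde and stained with 3 μg/ml DAPI. Number, size and intensity of LC3-GFP spots measured by high-throughput fluorescence microscopy and expressed as percent of DMSO-treated wells. Rapamycin was the positive control. Triplicate wells, mean ± SD; experiments repeated three times.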

[7] = test system: H4; experiment: Increase in light chain 3-GFP+ autophagosome vesicle area per cell in human H4 cells at 0.2 uM after 24 hrs by high throughput fluorescence microscopy relative to control; format: functional; outline: as §3
[8] = test system: H4; experiment: Increase in FYVE-RFP+ vesicle intensity per cell in human H4 cells after 4 hrs relative to control; format: functional; set-up: concentration or dose not given beside the values
Outline: (§4)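 H4 cells stably expressing FYVE-RFP (H4-FYVE), grown in DMEM with 10% FBS, penicillin/streptomycin and 2 mM L-glutamine at 37°C, 5% CO2, seeded in 96-well plates and exposed to compound. Fixed in 4% paraformaldehyde, nuclei stained with 3 μg/ml DAPI, FYVE-RFP+ vesicles quantified by high-throughput fluorescence microscopy against DMSO control. Triplicate wells, mean ± SD.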

[9] = test system: H4; experiment: Increase in long-lived protein degradation in human H4 cells after 1 hr relative to control; format: functional; set-up: concentration or dose not given beside the values
[10] = test system: H4; experiment: Increase in long-lived protein degradation in human H4 cells after 2 hrs relative to control; format: functional; set-up: concentration or dose not given beside the values
[11] = test system: H4; experiment: Increase in long-lived protein degradation in human H4 cells after 4 hrs relative to control; format: functional; set-up: concentration or dose not given beside the values
[12] = test system: H4; experiment: Increase in FYVE-RFP+ vesicle intensity per cell in human H4 cells after 8 hrs relative to control; format: functional; set-up: concentration or dose not given beside the values; outline: as §4
[13] = test system: H4; experiment: Induction of light chain 3-GFP level in human H4 cells at 0.2 uM after 24 hrs by high throughput fluorescence microscopy relative to control; format: functional
[14] = test system: H4; experiment: Increase in FYVE-RFP+ vesicle intensity per cell in human H4 cells after 2 hrs relative to control; format: functional; set-up: concentration or dose not given beside the values; outline: as §4
[15] = test system: H4; experiment: Induction of light chain 3-GFP level in human H4 cells at 3.9 uM after 24 hrs by high throughput fluorescence microscopy relative to control; format: functional
Outline: (§5)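 H4 cells stably expressing LC3-GFP, kept in DMEM/10% FBS at 37°C, 5% CO2, were seeded in 96-well plates and exposed to compound for 24 h. Cells were then fixed in 4% paraformaldehyde and stained with 3 μg/ml DAPI. Automated fluorescence microscopy scored the number, size and intensity of LC3-GFP spots. Values are percent of DMSO wells, in triplicate, mean ± SD. Rapamycin served as positive control.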

[16] = test system: H4; experiment: Increase in light chain 3-GFP+ autophagosome vesicle number per cell in human H4 cells at 3.9 uM after 24 hrs by high throughput fluorescence microscopy relative to control; format: functional; outline: as §5
[17] = test system: H4; experiment: Increase in light chain 3-GFP+ autophagosome vesicle area per cell in human H4 cells at 3.9 uM after 24 hrs by high throughput fluorescence microscopy relative to control; format: functional
Outline: (§6)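 H4 cells stably expressing LC3-GFP, seeded in 96-well plates and exposed to compound for 24 h; fixed in 4% paraformaldehyde, nuclei stained with 3 μg/ml DAPI. Automated fluorescence microscopy scored number, size and intensity of LC3-GFP spots; values expressed relative to DMSO-treated wells, rapamycin positive control. Triplicate wells, mean ± SD; experiments repeated three times.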

[18] = molecular target: T1, Serine/threonine-protein kinase mTOR; experiment: (§7) Effect on mTOR phosphorylation in human H4 cells at 3.9 uM after 4 hrs; format: cell-based
Outline: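 H4 cells exposed to compound for 4 h. Lysates analysed by Western blot with anti-phospho and anti-total mTOR antibodies, with actin as loading control. Rapamycin served as reference.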

[19] = test system: H4; experiment: Increase in light chain 3-GFP+ autophagosome vesicle intensity per cell in human H4 cells at 3.9 uM after 24 hrs by high throughput fluorescence microscopy relative to control; format: functional; outline: as §6
[20] = test system: H4; experiment: (§8) Increase in ratio of light chain 3 subunit 2 to light chain 3 subunit 1 in human H4 cells at 3.9 uM after 4 hrs by Western blot; format: functional, cell-based; outline: as §1
[21] = test system: H4; experiment: as §8; format: functional, cell-based; remark: listed apart in the source
Outline: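 H4 cells were exposed to compound for 4 h, then lysed. Lysates were blotted with anti-LC3 antibody, with actin as loading control, and the LC3II/LC3I band ratio was taken.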

[22] = molecular target: T1, Serine/threonine-protein kinase mTOR; experiment: as §7; format: cell-based; outline: as §2; remark: listed apart in the source

Row | Compound | Activity [2] | Activity [5] [%] | Activity [8] [%] | Activity [9] [%] | Activity [10] [%] | Activity [11] [%] | Activity [12] [%] | Activity [14] [%] | Activity [15] [%] | Activity [16] [%] | Activity [17] [%] | Activity [19] [%] | also measured
1 | CO[C@H]1C[C@@H]2CC[C@@H](C)[C@@](O)(O2)C(=O)C(=O)N2CCCC[C@H]2C(=O)O[C@H]([C@H](C)C[C@@H]2CC[C@@H](O)[C@H](OC)C2)CC(=O)[C@H](C)/C=C(\C)[C@@H](O)[C@@H](OC)C(=O)[C@H](C)C[C@H](C)/C=C/C=C/C=C/1C [SIROLIMUS] | Dose-dependent effect | 165.87 | 131.41 | 159.89 | 171.67 | 149.89 | 152.35 | – | – | – | – | – | Activity [1]: Active; AC50 [3]: Not Active; Activity [4]: 205.66%; Activity [6]: 285.38%; Activity [7]: 259.68%; Activity [13]: 88.62%
2 | COC(=O)C1=C(C)NC(C)=C(C(=O)OCCCN2CCC(c3ccccc3)(c3ccccc3)CC2)[C@H]1c1cccc([N+](=O)[O-])c1 [NIGULDIPINE] | Dose-dependent effect | 117.85 | 148.26 | 71.65 | 107.42 | 105.68 | 125.53 | 147.18 | 132.78 | 282.89 | 405.33 | 777.92 | Activity [18]: inactive; Activity [20]: Active
3 | C=C(C)[C@H]1O[C@H]2CC[C@@]3(C)[C@@](O)(CC[C@H]4[C@@H]5OC(C)(C)[C@H]6C[C@@H]7C(=C)Cc8c(Cl)cc9[nH]c(c5c9c8[C@@]76O)[C@@]43C)[C@@]23O[C@H]3[C@H]1O [PENITREM A] | Dose-dependent effect | 141.83 | 87.41 | 92.88 | 126.09 | 132.13 | 72.71 | 121.4 | 93.08 | 146.36 | 163.15 | 166.85 | Activity [21]: Active; Activity [22]: inactive
